The term IC50 denotes the concentration that inhibits the measured activity by half. A word on the ED50: it is the midpoint of the dose-response relation. Higher therefore signals a need for a large dose.

The target of one test is T1, Cholecystokinin receptor (Rattus norvegicus, UniProt P30551+P30553).
T1 sequence (P30551 whole entry): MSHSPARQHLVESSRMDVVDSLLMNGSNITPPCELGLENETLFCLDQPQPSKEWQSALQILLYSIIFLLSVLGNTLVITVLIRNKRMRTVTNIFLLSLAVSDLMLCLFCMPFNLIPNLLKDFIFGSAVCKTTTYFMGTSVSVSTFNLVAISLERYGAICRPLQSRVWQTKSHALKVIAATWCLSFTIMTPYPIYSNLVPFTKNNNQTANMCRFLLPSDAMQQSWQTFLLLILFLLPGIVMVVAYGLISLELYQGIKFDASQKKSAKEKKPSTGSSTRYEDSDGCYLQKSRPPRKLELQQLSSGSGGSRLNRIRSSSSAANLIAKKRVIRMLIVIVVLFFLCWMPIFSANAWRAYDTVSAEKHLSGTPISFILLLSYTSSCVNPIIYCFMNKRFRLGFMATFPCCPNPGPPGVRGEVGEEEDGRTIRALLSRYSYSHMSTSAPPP
T1 sequence (P30553 whole entry): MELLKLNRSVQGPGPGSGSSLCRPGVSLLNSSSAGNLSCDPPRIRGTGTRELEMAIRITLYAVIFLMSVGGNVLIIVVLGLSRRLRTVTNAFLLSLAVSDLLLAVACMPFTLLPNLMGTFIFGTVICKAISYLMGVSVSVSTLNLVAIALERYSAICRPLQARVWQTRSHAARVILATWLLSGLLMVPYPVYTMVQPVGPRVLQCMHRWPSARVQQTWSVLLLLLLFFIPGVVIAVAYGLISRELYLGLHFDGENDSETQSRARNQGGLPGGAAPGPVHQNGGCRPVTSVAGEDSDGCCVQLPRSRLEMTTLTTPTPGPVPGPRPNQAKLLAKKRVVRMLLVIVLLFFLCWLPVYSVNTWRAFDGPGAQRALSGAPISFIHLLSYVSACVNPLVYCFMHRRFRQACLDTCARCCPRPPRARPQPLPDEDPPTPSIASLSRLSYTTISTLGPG
The class given is protein assay.

Test [1] addresses GABA-A receptor; anion channel. Description: Displacement of [3H]diazepam from rat brain GABA-A benzodiazepine receptor. Background: In a radioligand displacement assay an active substance lowers the binding of a labelled ligand.
Test [2] deals with Mus musculus. The test is described as follows: In vivo activity on the basis of the ability to antagonize CCK-8 inhibition of charcoal meal gastric emptying in mice after intraperitoneal administration. The class given is functional. To be noted: Stomach, ip. The essentials: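 Mice dosed intraperitoneally 1 h before CCK-8 (80 μg/kg, sc), N ≥ 10/dose. A charcoal meal was given 5 min after CCK-8 and gastric emptying was measured 5 min later. ED50 was derived by regression from at least three dose levels.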

For test [3], the system named is Mus musculus. The test is described as follows: In vivo activity on the basis of the ability to antagonize CCK-8 inhibition of charcoal meal gastric emptying in mice after oral administration. To be noted: Stomach. In kind it is functional. The essentials:
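Oral dosing of mice (N ≥ 10/dose) 1 h before sc CCK-8 at 80 μg/kg. The charcoal meal followed CCK-8 by 5 min, with gastric emptying scored 5 min after that. ED50 was obtained by regression analysis using at least three dose levels.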

In the case of `SC1=Nc2ccc(Cl)cc2C(c2ccccc2)=N[C@@H]1Cc1c[nH]c2ccccc12`, the IC50 on Cholecystokinin receptor is 4.5 µM. The same measure, in the same setting: in the case of `CCOC(=O)CN1C(=O)[C@@H](Cc2c[nH]c3ccccc23)N=C(c2ccccc2F)c2ccccc21` it was 8.3 µM. Still for that read-out and setting: in the case of `O=C1Nc2ccccc2C(c2ccccc2F)=NC1Cc1c[nH]c2ccc(F)cc12` (stereo unspecified) it was 1.4 µM.

Turning to `O=C1Nc2ccc(Cl)cc2C(c2ccccc2)N[C@@H]1Cc1c[nH]c2ccccc12` (stereo partly specified), at Cholecystokinin receptor, the IC50 was found to be 12 µM. On the same count and under the same terms, as for `O=C1Nc2ccc(Cl)cc2C(c2ccccc2)=NC1Cc1ccc2ccccc2c1` (stereo unspecified), the figure is 49 µM. Same read-out and setting: as for `O=C1Nc2ccccc2C(c2ccccc2F)=N[C@H]1Cc1c[nH]c2ccccc12`, the figure is 10.6 µM. Turning to `O=C1Nc2ccc(Cl)cc2C(c2ccccc2Cl)=N[C@@H]1Cc1c[nH]c2ccccc12`, the IC50 in test [1] was more than 180 µM; against Cholecystokinin receptor, 5 µM. For the same molecule, the ED50 in the test on Mus musculus [2] is 119 mg/kg; in the test with Mus musculus [3], more than 600 mg/kg. On to `O=C1[C@@H](Cc2c[nH]c3ccccc23)N=C(c2ccccc2F)c2ccccc2N1CC1CC1`, for which, at Cholecystokinin receptor, the IC50 was found to be 2.2 µM. On the same count and under the same terms, as for `CC(C)CC(NC(=O)OC(C)(C)C)C(=O)N1CC(CC2N=C(c3ccccc3)c3ccccc3NC2=O)c2ccccc21` (stereo unspecified), the figure is 4.7 µM.

For `CC(C)C[C@H]1N=C(c2ccccc2)c2cc(Cl)ccc2NC1=O`, at Cholecystokinin receptor, the IC50 turned out to be 42 µM. Same read-out and setting: in the case of `CN1C(=O)/C(=C/c2ccsc2)N=C(c2ccccc2)c2ccccc21` it was 100 µM; in that of `CN1C[C@@H](CC2N=C(c3ccccc3)c3ccccc3N(C)C2=O)c2ccccc21` (stereo partly specified), 13 µM.

Consider `O=C1Nc2ccccc2C(c2ccccc2)=N[C@@H]1Cc1c[nH]c2ccccc12`, for which the IC50 in test [1] is more than 100 µM; against Cholecystokinin receptor, 1.2 µM. The ED50 in the test on Mus musculus [3] was more than 150 mg/kg. Take `CN1CC(CC2N=C(c3ccccc3)c3ccccc3N(C)C2=O)c2ccccc21` (stereo unspecified): on Cholecystokinin receptor, the concentration for half-maximal inhibition (IC50) was determined as 10 µM.

With `O=C1Nc2ccccc2C(c2ccccc2F)=NC1Cc1ccsc1` (stereo unspecified), the IC50 against Cholecystokinin receptor is 33 µM. Still for that read-out and setting: as for `O=C1Nc2ccccc2C(c2ccccc2)=NC1C[C@H]1CNc2ccccc21` (stereo partly specified), the figure is 21 µM; as for `O=C1Nc2ccccc2C1C[C@H]1N=C(c2ccccc2)c2cc(Cl)ccc2NC1=O` (stereo partly specified), 24 µM; as for `CCN1C(=O)[C@@H](Cc2c[nH]c3ccccc23)N=C(c2ccccc2F)c2ccccc21`, 0.3 µM.

With `O=C1[C@@H](Cc2c[nH]c3ccccc23)N=C(c2ccccc2F)c2ccccc2N1CC(F)(F)F`, the IC50 against Cholecystokinin receptor came out at 3.6 µM. Still for that read-out and setting: in the case of `CN1C(=O)/C(=C\c2ccsc2)N=C(c2ccccc2)c2ccccc21` it was 25 µM.

The molecule `CC(C)CC(N)C(=O)N1CC(CC2N=C(c3ccccc3)c3ccccc3NC2=O)c2ccccc21.Cl` (stereo unspecified) displayed an IC50 against Cholecystokinin receptor of 6.6 µM. On the same count and under the same terms, as for `O=C1Nc2ccccc2C(c2ccccc2)=NC1C[C@@H]1CNc2ccccc21` (stereo partly specified), the figure is 3.2 µM; as for `CN1C(=O)[C@@H](Cc2cn(C)c3ccccc23)N=C(c2ccccc2)c2ccccc21`, 0.1 µM. On the same count and under the same terms, as for `O=C1Nc2ccc(Cl)cc2C(c2ccccc2)=N[C@@H]1Cc1ccccc1`, the figure is 80 µM. On to `CC(C)CCN1C(=O)[C@@H](Cc2c[nH]c3ccccc23)N=C(c2ccccc2F)c2ccccc21`, for which the IC50 against Cholecystokinin receptor is listed as ~ 100 uM. The same measure, in the same setting: as for `O=C1Nc2ccc(Cl)cc2C(c2ccccc2)=N[C@@H]1COCc1ccccc1`, the figure is 60 µM. Same read-out and setting: as for `O=C1Nc2ccccc2C(c2ccccc2F)=NC1c1ccsc1` (stereo unspecified), the figure is more than 100 µM; as for `O=C(O)c1ccccc1C1=N[C@H](Cc2c[nH]c3ccccc23)C(=O)Nc2ccccc21`, 18 µM. Take `O=C1Nc2ccc(Cl)cc2C(c2ccccc2)=NC1Cc1cccc2ccccc12` (stereo unspecified): at Cholecystokinin receptor, the IC50 worked out at 23 µM.

At Cholecystokinin receptor, `CN1C(=O)[C@@H](Cc2cn(C)c3ccccc23)N(C(=O)c2ccc(Cl)cc2)C(c2ccccc2F)c2ccccc21` (stereo partly specified) showed an IC50 of more than 100 µM.

Consider `O=C1Nc2ccccc2C(c2ccccc2F)=NC1Cc1c[nH]c2cc(F)ccc12` (stereo unspecified), for which the IC50 against Cholecystokinin receptor worked out at 1.3 µM. Still for that read-out and setting: as for `O=C1[C@H](Cc2c[nH]c3ccccc23)N=C(c2ccccc2)c2cc(Cl)ccc2N1Cc1ccccc1`, the figure is more than 100 µM; as for `O=C1Nc2ccccc2C(c2ccccc2F)=NC1C[C@H]1CNc2ccccc21` (stereo partly specified), 17 µM.

On Cholecystokinin receptor, `O=C1Nc2ccccc2C(c2ccccc2)=NC1Cc1c[nH]c2ccc(Br)cc12` (stereo unspecified) showed an IC50 of 2.9 µM. The same measure, in the same setting: in the case of `CN(C)CCN1C(=O)[C@@H](Cc2c[nH]c3ccccc23)N=C(c2ccccc2F)c2ccccc21` it was ~ 100 uM.

Regarding `O=C1Nc2ccc(Cl)cc2C(c2ccccc2)=N[C@H]1Cc1c[nH]c2ccccc12`, the IC50 is 5.6 µM in test [1] and 32 µM against Cholecystokinin receptor. In the test on Mus musculus [3], the ED50 was more than 150 mg/kg. `O=C1Nc2ccc(Cl)cc2C(c2ccccc2)=N[C@@H]1Cc1ccc(OCc2ccccc2)cc1` gave an IC50 against Cholecystokinin receptor of more than 100 µM. The same measure, in the same setting: in the case of `CC(=O)N1C(Cc2cn(C)c3ccccc23)C(=O)N(C)c2ccccc2[C@@H]1c1ccccc1F` (stereo partly specified) it was ~ 100 uM. The same measure, in the same setting: as for `CN1C(=O)[C@@H](Cc2cn(Cc3ccccc3)c3ccccc23)N=C(c2ccccc2)c2cc(Cl)ccc21`, the figure is ~ 150 uM; as for `CN1C(=O)[C@@H](Cc2cn(C(=O)c3ccc(Cl)cc3)c3ccccc23)N=C(c2ccccc2F)c2ccccc21`, 11 µM.

At Cholecystokinin receptor, `CN1C(=O)[C@@H](Cc2c[nH]c3ccccc23)N=C(c2ccccc2)c2cc(Cl)ccc21` gave an IC50 of 1.4 µM. Turning to `O=C1[C@@H](Cc2c[nH]c3ccccc23)N=C(c2ccccc2)c2cc(Cl)ccc2N1Cc1ccccc1`, on Cholecystokinin receptor, the IC50 was more than 100 µM. On to `CN1C(=O)CN=C(c2ccccc2F)c2cc([N+](=O)[O-])ccc21` [FLUNITRAZEPAM], for which the IC50 in test [1] is 0.0017 µM. `CCCCCN1C(=O)[C@@H](Cc2c[nH]c3ccccc23)N=C(c2ccccc2F)c2ccccc21`: the IC50 at Cholecystokinin receptor is given as ~ 100 uM. On the same count and under the same terms, as for `CN1C(=O)[C@@H](Cc2c[nH]c3ccccc23)N=C(c2ccccc2)c2ccccc21`, the figure is 0.3 µM; as for `O=C(O)CCN1C(=O)[C@@H](Cc2c[nH]c3ccccc23)N=C(c2ccccc2F)c2ccccc21`, 1.4 µM. As to `CC1=N[C@H](Cc2c[nH]c3ccccc23)C(=O)Nc2ccccc21`, the IC50 in test [1] is more than 100 µM; against Cholecystokinin receptor it was 48 µM. At Cholecystokinin receptor, `NC(=O)CN1C(=O)[C@@H](Cc2c[nH]c3ccccc23)N=C(c2ccccc2F)c2ccccc21` came in with an IC50 of 2.1 µM. Same read-out and setting: in the case of `O=C1Nc2ccccc2C(c2ccccc2F)=NC1C[C@@H]1CNc2ccccc21` (stereo partly specified) it was 11 µM. Regarding `O=C1Nc2ccccc2C(c2ccccc2F)=N[C@@H]1Cc1c[nH]c2ccccc12`, the IC50 in test [1] was more than 100 µM; against Cholecystokinin receptor, 0.5 µM. Further, the results for the ED50 in the test on Mus musculus [2] and in the test on Mus musculus [3] were 41 mg/kg and 104 mg/kg, respectively. Molecule `CN1C(=O)[C@@H](Cc2cn(C)c3ccccc23)N=C(c2ccccc2F)c2ccccc21` displayed a concentration for half-maximal inhibition (IC50) against Cholecystokinin receptor of 0.36 µM. In addition, the ED50 with Mus musculus [2] is 18 mg/kg; in the test with Mus musculus [3] it was 39 mg/kg. On Cholecystokinin receptor, `Fc1ccccc1C1=N[C@H](Cc2c[nH]c3ccccc23)CNc2ccccc21` displayed an IC50 of 4 µM.

On Cholecystokinin receptor, `N#CCCN1C(=O)[C@@H](Cc2c[nH]c3ccccc23)N=C(c2ccccc2F)c2ccccc21` showed an IC50 of 0.7 µM.

(Values after ChEMBL document CHEMBL1123786, “Design of nonpeptidal ligands for a peptide receptor: cholecystokinin antagonists” (J Med Chem, 1987).)
